From ChEMBL document CHEMBL1687834, “Identification and characterization of persistent intracellular human immunodeficiency virus type 1 integrase strand transfer inhibitor activity” (Antimicrob Agents Chemother, 2011)
Calls of active or inactive are those of the source. The calls are words filed in the database; no cut-off is given here.

Key:
[1] = Cytotoxicity against human HeLaT4 cells by WST-1 assay; format: cell-based
Outline: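 HeLa-T4 cells grown in DMEM with 10% FBS, 100 IU/ml penicillin and 100 μg/ml streptomycin; drug cytotoxicity measured by WST-1 read-out, with drugs tested up to 100 μM; 50% cytotoxic concentration (CC50) reported.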

[2] = Selectivity index, ratio of CC50 for human HeLa-T4 cells to EC50 for single-round HIV1 NLX.Lux-R harboring inactivating mutations in env, vpr and carries firefly luciferase gene in place of nef; format: toxicity, cell-based; conditions: read-out: Ratio CC50/EC50
Outline: (§1)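 HeLa-T4 cells infected in duplicate for 2 h with 105 RT-cpm VSV-G-pseudotyped HIV-Luc (MOI ~0.01) with serial drug dilutions, washed and re-fed with the same drug. Luciferase normalized to total protein at 48 h, minus matched integrase-mutant N/N-Luc background. EC50/EC95 by GROWTH fit, ≥3 experiments; CC50 by WST-1 on HeLa-T4; SI = CC50/EC50.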

[3] = tested on: Human immunodeficiency virus 1; test: Antiviral activity against single-round HIV1 NLX.Lux-R harboring inactivating mutations in env, vpr and carries firefly luciferase gene in place of nef infected in human HeLa-T4 cells assessed as inhibition of 2 mins magnetic nanopartials-medated infectivity after 48 hrs luciferase assay; format: functional, organism-based; conditions: for EC50: Human immunodeficiency virus 1, HeLaT4
Outline: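 HeLa-T4 cells infected with virus dialysed against HS buffer (pH 7.3, 24 h, 4°C), plus 1.5% FBS, preincubated 5 min with 0.5 mg/ml magnetite nanoparticles. Added at 1:13 (vol/vol) final, 2 min under ~1 T, washed three or four times. Incubated at 37°C; luciferase read at 48 h.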

[4] = tested on: Human immunodeficiency virus 1; test: Antiviral activity against single-round HIV1 NLX.Lux-R harboring inactivating mutations in env, vpr and carries firefly luciferase gene in place of nef infected in human HeLa-T4 cells assessed as luciferase activity after 48 hrs […]; format: functional, organism-based; conditions: Human immunodeficiency virus 1, HeLaT4, 48 h; outline: as §1
[5] = tested on: Human immunodeficiency virus 1; test: Antiviral activity against single-round HIV1 NLX.Lux-R harboring inactivating mutations in env, vpr and carries firefly luciferase gene in place of nef infected in human HeLa-T4 cells assessed as time required to 50% inhibition of infection at 10 times EC95 by time-of-addition assay; format: functional
Outline: (§2)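 Time-of-addition: drug at 10× or 100× EC95 added to HIV-Luc-infected HeLa-T4 cultures at set times after infection. Lysis at 48 h; luciferase as percent of no-drug cells. The time giving 50% inhibition versus the no-drug control was read from the curves.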

[6] = tested on: Human immunodeficiency virus 1; test: (§3) Antiviral activity against single-round HIV1 NLX.Lux-R harboring inactivating mutations in env, vpr and carries firefly luciferase gene in place of nef assessed as level of infection using human HeLaT4 cells pretreated for 24 hrs followed by exposed to virus immediately after 3 times compound washout; format: functional, organism-based; conditions: Human immunodeficiency virus 1, HeLaT4
Outline: (§4)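 HeLa-T4 cells pretreated 24 h with 100× EC95 drug, washed three times, then infected with VSV-G-pseudotyped HIV-Luc at 0, 2, 4, 8 or 12 h after washing. Virus removed by three washes at 2 h; lysis at 48 h. Luciferase normalized to protein, percent of no-drug control, Student's t test. Washout EC50 from immediate infection; ratio to standard EC50; ≥3 experiments in duplicate.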

[7] = tested on: Human immunodeficiency virus 1; test: Antiviral activity against single-round HIV1 NLX.Lux-R harboring inactivating mutations in env, vpr and carries firefly luciferase gene in place of nef infected in human HeLa-T4 cells assessed as time required to 50% inhibition of infection at 100 times EC95 by time-of-addition assay; format: functional; outline: as §2
[8] = tested on: Human immunodeficiency virus 1; test: Ratio of EC50 for HIV1 NL4-3.Luc assessed as infectivity using human MDM pretreated for 24 hrs followed by exposed to virus after compound washout to standard EC50 for HIV1 NL4-3.Luc; format: functional
[9] = tested on: Human immunodeficiency virus 1; test: (§5) Antiviral activity against single-round HIV1 NLX.Lux-R harboring inactivating mutations in env, vpr and carries firefly luciferase gene in place of nef assessed as suppression of 2 mins magnetic nanopartials-medated residual infection in human HeLaT4 cells treated at 100 time EC95 for 1 measured after 11 hrs of 3 times compound washout and rewashed 48 hrs post infection by time-of-addition pulse assay relative to untreated control; format: functional
Outline: (§6)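 Pulse time-of-addition: dialysed virus preincubated with magnetite nanoparticles, added to HeLa-T4 cells, 2 min under ~1 T magnetic field, then washed. At set times after infection, cells pulsed 1 h with 100× EC95 drug, washed three times and cultured drug-free. Lysis at 48 h postinfection; luciferase given as percent of no-drug control.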

[10] = tested on: Human immunodeficiency virus 1; test: as §3, with “Ratio of EC50 for” for “Antiviral activity against”, “washout to standard EC50 for HIV1 NLX.Lux-R” for “washout”; format: functional; outline: as §4
[11] = tested on: Human immunodeficiency virus 1; test: Antiviral activity against HIV1 NL4-3.Luc assessed as infectivity using human PBMC pretreated for 24 hrs followed by exposed to virus after compound washout measured after 2 to 3 days by luciferase assay; format: functional, organism-based
[12] = tested on: Human immunodeficiency virus 1; test: as §3, with “pretreated at 100 time EC95” for “pretreated”, “virus” for “virus immediately”, “after 12 hrs of” for “after”, “washout relative to untreated control cells” for “washout”; format: functional, organism-based; outline: as §4
[13] = tested on: Human immunodeficiency virus 1; test: Antiviral activity against HIV1 NL4-3.Luc assessed as infectivity using human MDM pretreated for 24 hrs followed by exposed to virus after compound washout measured after 2 to 3 days by luciferase assay; format: functional, organism-based
[14] = tested on: Human immunodeficiency virus 1; test: Antiviral activity against HIV1 NL4-3.Luc in human MDM assessed as infectivity treated for 24 hrs by luciferase assay; format: functional, organism-based; conditions: Human immunodeficiency virus 1, 24 h
[15] = tested on: Human immunodeficiency virus 1; test: Antiviral activity against HIV1 NL4-3.Luc in human PBMC assessed as infectivity treated for 24 hrs by luciferase assay; format: functional, organism-based; conditions: Human immunodeficiency virus 1, 24 h
[16] = tested on: Human immunodeficiency virus 1; test: Ratio of EC50 for HIV1 NL4-3.Luc assessed as infectivity using human PBMC pretreated for 24 hrs followed by exposed to virus after compound washout to standard EC50 for HIV1 NL4-3.Luc; format: functional
[17] = tested on: Human immunodeficiency virus 1; test: (§7) Antiviral activity against single-round HIV1 NLX.Lux-R harboring inactivating mutations in env, vpr and carries firefly luciferase gene in place of nef assessed as level of 2 mins magnetic nanopartials-medated infection in human HeLaT4 cells treated for 1 measured after of 3 times compound washout and rewashed 48 hrs post infection by time-of-addition pulse assay; format: functional; outline: as §6
[18] = tested on: Human immunodeficiency virus 1; test: Antiviral activity against single-round HIV1 NLX.Lux-R harboring inactivating mutations in env, vpr and carries firefly luciferase gene in place of nef infected in human HeLa-T4 cells assessed as time required to cause 50% loss in compound potency at 10 times EC95 by time-of-addition assay; format: functional; outline: as §2
[19] = tested on: Human immunodeficiency virus 1; test: as §5, with “level” for “suppression”, “nanopartials-medated” for “nanopartials-medated residual”, “3” for “11”, “control at 4 hr time point” for “control”; format: functional; outline: as §6
[20] = tested on: Human immunodeficiency virus 1; test: as §3, with “pretreated at 100 time EC95” for “pretreated”, “washout relative to untreated control cells” for “washout”; format: functional; outline: as §4
[21] = Drug uptake in human HeLaT4 cells assessed as compound persist measured after 3 times washout at 100 time EC95 for HIV1 for 24 hrs; format: ADME, cell-based; conditions: helat4, 24 h; outline: as §4
[22] = tested on: Human immunodeficiency virus 1; test: as §3, with “pretreated at 100 time EC95” for “pretreated”, “virus” for “virus immediately”, “after 2 to 4 hrs of” for “after”, “washout relative to untreated control cells” for “washout”; format: functional; outline: as §4
[23] = tested on: Human immunodeficiency virus 1; test: as §7, with “nanopartials-medated residual” for “nanopartials-medated”, “treated at 100 time EC95” for “treated”, “after 3 hrs” for “after”; format: functional; outline: as §6
[24] = tested on: Human immunodeficiency virus 1; test: as §3, with “pretreated at 100 time EC95” for “pretreated”, “virus” for “virus immediately”, “after 8 hrs of” for “after”, “washout relative to untreated control cells” for “washout”; format: functional, organism-based; outline: as §4

Row | Structure (SMILES) | CC50 [1] | selectivity ratio [2] | Activity [3] | EC50 [3] | EC50 [4] | EC95 [4] | Time [5] | EC50 [6] | Ratio EC50 [8] | Ratio EC50 [10] | EC50 [11] | EC50 [13] | EC50 [14] | EC95 [14] | EC50 [15] | EC95 [15] | Ratio EC50 [16] | Time [18] | Activity [20] | Drug uptake [21] | other results
1 | O=C1Nc2ccc(Cl)cc2[C@@](C#CC2CC2)(C(F)(F)F)O1 [EFAVIRENZ] | 35000 nM | 31800 | Dose-dependent effect | 1000 nM | 1.1 nM | 8 nM | – | – | – | – | – | – | – | – | – | – | – | – | – | – | –
2 | COc1cc2c(cc1Cc1cccc(Cl)c1F)c(=O)c(C(=O)O)cn2[C@H](CO)C(C)C [ELVITEGRAVIR] | 34000 nM | 11700 | Dose-dependent effect | 3400 nM | 2.9 nM | 37 nM | 10.1 h | 60 nM | 50 | 20.7 | 36 nM | 25 nM | 0.5 nM | 8.2 nM | 0.3 nM | 7.4 nM | 120 | 11.1 h | – | – | Time [7]: 11.3 h; fold change (FC) [9]: 2; Activity [12]: Active; EC98.6 [17]: 75 nM
3 | Cc1ccnc2c1NC(=O)c1cccnc1N2C1CC1 [NEVIRAPINE] | > 100000 nM | > 1370 | – | – | 73 nM | 680 nM | – | > 100000 nM | >3703 | >1370 | > 100000 nM | > 100000 nM | 27 nM | 640 nM | 41 nM | 690 nM | >2439 | 7.2 h | inactive | Not Active | Activity [19]: 23%
4 | Cc1nnc(C(=O)NC(C)(C)c2nc(C(=O)NCc3ccc(F)cc3)c(O)c(=O)n2C)o1 [RALTEGRAVIR] | > 100000 nM | > 1300 | – | – | 77 nM | 810 nM | 10.5 h | 4600 nM | 1140 | 547.6 | 3300 nM | 4900 nM | 4.3 nM | 80 nM | 2.4 nM | 48 nM | 1375 | 10.2 h | 19% | – | Activity [22]: 50%; Time [7]: 12.7 h; fold change (FC) [9]: 2; Activity [23]: 9%; EC91 ([17]; Human immunodeficiency virus 1, HeLaT4): 0.073 µM
5 | CC(C)OC(=O)OCOP(=O)(CO[C@H](C)Cn1cnc2c(N)ncnc21)OCOC(=O)OC(C)C.O=C(O)/C=C/C(=O)O [TENOFOVIR DISOPROXIL FUMARATE] | 34000 nM | 11700 | – | – | 2.9 nM | 37 nM | – | 120 nM | 1.2 | 4 | 55 nM | 34 nM | 28 nM | 520 nM | 46 nM | 720 nM | 1.2 | – | – | Active | Activity [12]: Active; EC99.6 [17]: 0.95 µM
6 | Cc1cn([C@H]2C[C@H](N=[N+]=[N-])[C@@H](CO)O2)c(=O)[nH]c1=O [ZIDOVUDINE] | > 100000 nM | > 11900 | – | – | 8.4 nM | 90 nM | – | 4600 nM | – | 59.7 | – | – | – | – | – | – | – | 4.8 h | 18% | Active | Activity [22]: 40%; Activity [24]: inactive
